Test results published in ChEMBL document CHEMBL1148844, “5-((1H-pyrazol-4-yl)methylene)-2-thioxothiazolidin-4-one inhibitors of ADAMTS-5” (Bioorg Med Chem Lett, 2007).
pIC50: −log10 of the molar value.

These compounds were tested against T1, A disintegrin and metalloproteinase with thrombospondin motifs 5 (Homo sapiens) (UniProt Q9UNA0) (assay: Inhibition of ADAMTS5 at 20 uM by FRET assay).
T1 sequence (whole entry): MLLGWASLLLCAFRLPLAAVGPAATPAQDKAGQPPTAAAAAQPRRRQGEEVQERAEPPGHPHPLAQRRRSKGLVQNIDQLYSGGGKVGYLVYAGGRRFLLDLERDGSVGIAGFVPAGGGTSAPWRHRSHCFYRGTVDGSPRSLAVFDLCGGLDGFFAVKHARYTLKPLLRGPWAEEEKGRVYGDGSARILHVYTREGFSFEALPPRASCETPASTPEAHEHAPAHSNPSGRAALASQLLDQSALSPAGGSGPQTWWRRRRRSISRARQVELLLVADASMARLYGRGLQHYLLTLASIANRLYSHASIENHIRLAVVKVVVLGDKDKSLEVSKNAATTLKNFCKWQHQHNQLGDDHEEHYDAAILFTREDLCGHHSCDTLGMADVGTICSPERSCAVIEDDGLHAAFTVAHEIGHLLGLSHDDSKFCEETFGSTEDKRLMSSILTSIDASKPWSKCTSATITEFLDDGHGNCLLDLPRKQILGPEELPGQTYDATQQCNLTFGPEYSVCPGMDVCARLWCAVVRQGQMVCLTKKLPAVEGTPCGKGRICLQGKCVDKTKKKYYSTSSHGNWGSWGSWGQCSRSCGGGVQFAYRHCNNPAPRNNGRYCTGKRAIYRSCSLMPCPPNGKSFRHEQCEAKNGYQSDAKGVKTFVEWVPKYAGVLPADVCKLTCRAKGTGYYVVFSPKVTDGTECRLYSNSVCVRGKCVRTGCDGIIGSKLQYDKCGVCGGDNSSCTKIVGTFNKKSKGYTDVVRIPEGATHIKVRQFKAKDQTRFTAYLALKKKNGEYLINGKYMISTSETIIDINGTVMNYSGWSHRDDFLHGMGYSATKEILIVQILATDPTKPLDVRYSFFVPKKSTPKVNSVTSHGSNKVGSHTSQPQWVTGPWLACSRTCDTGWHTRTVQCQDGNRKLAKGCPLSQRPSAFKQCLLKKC
Outline: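 Percent inhibition of aggrecanase-2 (ADAMTS-5) measured at a single 20 µM compound level. Reported values are means of two experiments, with standard deviations of ±10%.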

**Q.** With `CN1CCN(c2c(/C=C3\SC(=S)NC3=O)c(C(F)(F)F)nn2-c2ccccc2)CC1` as the compound, how does the inhibition read?
**A.** 45%

**Q.** With `Cn1nc(C(F)(F)F)c(/C=C2\SC(=S)NC2=O)c1Sc1ccc(Cl)cc1` as the compound, how does the inhibition read?
**A.** 47%

**Q.** How did the inhibition turn out when `CN1CCN(c2c(CC3SC(=S)NC3=O)c(C(F)(F)F)nn2-c2ccccc2)CC1` (stereo unspecified) was run?
**A.** < 40%

**Q.** With `COc1ccc(CCOc2c(/C=C3\SC(=S)NC3=O)c(C(F)(F)F)nn2-c2ccccc2)cc1` as the compound, how does the inhibition read?
**A.** 31%

**Q.** With `O=C1NC(=S)SC1Cc1c(C(F)(F)F)nn(-c2ccccc2)c1SCc1ccco1` (stereo unspecified) as the compound, how does the inhibition read?
**A.** 42%

**Q.** How did the inhibition turn out when `Cn1nc(C(F)(F)F)c(/C=C2\SC(=S)NC2=O)c1SCc1cccs1` was run?
**A.** 40%

**Q.** Which inhibition does the source give for `Cn1nc(C(F)(F)F)c(/C=C2\SC(=S)NC2=O)c1SCc1ccccc1` here?
**A.** 44%

**Q.** `O=C1NC(=S)S/C1=C\c1c(C(F)(F)F)nn(-c2ccccc2)c1SCc1ccco1` was tested. Which inhibition did it give?
**A.** 42%

**Q.** With `COc1ccc(CSc2c(/C=C3\SC(=S)NC3=O)c(C(F)(F)F)nn2C)cc1` as the compound, how does the inhibition read?
**A.** 53%

**Q.** Which inhibition does the source give for `Cn1nc(C(F)(F)F)c(/C=C2\SC(=S)NC2=O)c1Sc1ccccc1` here?
**A.** 28%

What follows are compounds tested against T2, A disintegrin and metalloproteinase with thrombospondin motifs 4 (Homo sapiens, UniProt O75173) (assay: Inhibition of ADAMTS4 by FRET assay).
T2 sequence (O75173 whole entry): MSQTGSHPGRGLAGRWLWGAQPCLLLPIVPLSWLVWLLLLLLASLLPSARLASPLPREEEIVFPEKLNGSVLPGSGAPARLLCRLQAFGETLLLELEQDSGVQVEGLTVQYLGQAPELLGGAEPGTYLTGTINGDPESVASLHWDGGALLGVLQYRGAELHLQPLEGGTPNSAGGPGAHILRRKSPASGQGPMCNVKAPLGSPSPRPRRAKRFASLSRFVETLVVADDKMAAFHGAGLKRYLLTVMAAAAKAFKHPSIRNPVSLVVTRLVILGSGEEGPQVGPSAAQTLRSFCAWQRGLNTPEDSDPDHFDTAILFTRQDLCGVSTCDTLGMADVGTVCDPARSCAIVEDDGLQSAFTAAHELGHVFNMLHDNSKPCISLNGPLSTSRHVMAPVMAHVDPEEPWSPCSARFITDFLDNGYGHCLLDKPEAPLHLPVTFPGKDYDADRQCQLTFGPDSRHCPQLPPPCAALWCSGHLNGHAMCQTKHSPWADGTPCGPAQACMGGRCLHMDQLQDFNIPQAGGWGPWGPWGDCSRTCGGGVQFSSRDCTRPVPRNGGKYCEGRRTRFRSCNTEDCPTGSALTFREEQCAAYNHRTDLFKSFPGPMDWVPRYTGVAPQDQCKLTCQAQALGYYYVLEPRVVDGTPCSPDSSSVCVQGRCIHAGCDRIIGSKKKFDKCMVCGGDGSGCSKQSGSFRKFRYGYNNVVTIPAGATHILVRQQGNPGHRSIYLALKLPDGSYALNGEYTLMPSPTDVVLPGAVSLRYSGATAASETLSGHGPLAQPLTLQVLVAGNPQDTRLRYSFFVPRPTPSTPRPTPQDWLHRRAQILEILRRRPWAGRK

**Q.** `Cn1nc(C(F)(F)F)c(/C=C2\SC(=S)NC2=O)c1SCc1ccc(C(C)(C)C)cc1` was tested. Which pIC50 did it give?
**A.** 5.12

These compounds were tested against T3, A disintegrin and metalloproteinase with thrombospondin motifs 5 (Homo sapiens, UniProt Q9UNA0) (assay: Inhibition of ADAMTS5 by FRET assay).
T3 sequence (Q9UNA0 whole entry): T1 sequence (whole entry)
Outline: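 Aggrecanase-2 (ADAMTS-5) inhibition reported as IC50 in µM. Values are means of two independent experiments, with standard deviations of ±10%.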

**Q.** With `O=C1NC(=S)S/C1=C\c1c(-c2ccccc2)nn(-c2ccccc2)c1SCc1ccco1` as the compound, how does the pIC50 read?
**A.** 5.17

**Q.** With `O=C1NC(=S)S/C1=C\c1c(C(F)(F)F)nn(-c2ccccc2)c1N1CCN(c2ccc(Cl)cc2)CC1` as the compound, how does the pIC50 read?
**A.** 5.68

**Q.** With `O=C1NC(=S)S/C1=C\c1c(C(F)(F)F)nn(C2CCCCC2)c1N1CCN(c2ncccn2)CC1` as the compound, how does the pIC50 read?
**A.** 4.93

**Q.** How did the pIC50 turn out when `O=C1NC(=S)S/C1=C\c1c(C(F)(F)F)nn(-c2ccccc2)c1SCc1ccccc1` was run?
**A.** 4.77

**Q.** With `O=C1NC(=S)SC1Cc1c(C(F)(F)F)nn(-c2ccccc2)c1SCc1ccc(Cl)cc1` (stereo unspecified) as the compound, how does the pIC50 read?
**A.** 5.24

**Q.** How did the pIC50 turn out when `CN1CCN(c2c(/C=C3\SC(=S)NC3=O)c(-c3ccccc3)nn2-c2ccccc2)CC1` was run?
**A.** 5.34

**Q.** With `O=C1NC(=S)S/C1=C\c1c(C(F)(F)F)nn(-c2ccccc2)c1SCc1ccc(Cl)cc1` as the compound, how does the pIC50 read?
**A.** 5.60

**Q.** With `O=C1NC(=S)S/C1=C\c1c(-c2ccccc2)nn(C2CCCCC2)c1SCc1ccco1` as the compound, how does the pIC50 read?
**A.** 5.34

**Q.** `Cn1nc(C(F)(F)F)c(/C=C2\SC(=S)NC2=O)c1N1CCN(c2ccc(Cl)cc2)CC1` was tested. Which pIC50 did it give?
**A.** 5.05

**Q.** How did the pIC50 turn out when `O=C1NC(=S)S/C1=C\c1c(C(F)(F)F)nn(-c2ccccc2)c1OCCc1ccc(Cl)cc1` was run?
**A.** 5.38

**Q.** With `O=C1NC(=S)S/C1=C\c1c(C(F)(F)F)nn(-c2ccccc2)c1OCCc1cccs1` as the compound, how does the pIC50 read?
**A.** 5.04

**Q.** `O=C1NC(=S)S/C1=C\c1c(C(F)(F)F)nn(C2CCCCC2)c1SCc1ccc(Cl)cc1` was tested. Which pIC50 did it give?
**A.** 5.38

**Q.** How did the pIC50 turn out when `O=C1NC(=S)S/C1=C\c1c(-c2ccccc2)nn(-c2ccccc2)c1SCc1cccs1` was run?
**A.** 5.43

**Q.** With `O=C1NC(=S)S/C1=C\c1c(-c2ccccc2)nn(C2CCCCC2)c1N1CCN(c2ncccn2)CC1` as the compound, how does the pIC50 read?
**A.** 5.10

**Q.** With `Cn1nc(C(F)(F)F)c(/C=C2\SC(=S)NC2=O)c1SCc1ccc(Cl)cc1` as the compound, how does the pIC50 read?
**A.** 5.96

**Q.** How did the pIC50 turn out when `Cn1nc(C(F)(F)F)c(/C=C2\SC(=S)NC2=O)c1SCc1ccccc1Cl` was run?
**A.** 4.63

**Q.** With `Cn1nc(-c2ccccc2)c(/C=C2\SC(=S)NC2=O)c1SCc1ccco1` as the compound, how does the pIC50 read?
**A.** 4.85

**Q.** `O=C1NC(=S)S/C1=C\c1c(C(F)(F)F)nn(-c2ccccc2)c1OCCc1ccc(F)cc1` was tested. Which pIC50 did it give?
**A.** 5.15

**Q.** `Cn1nc(C(F)(F)F)c(/C=C2\SC(=S)NC2=O)c1SCc1ccc(C(C)(C)C)cc1` was tested. Which pIC50 did it give?
**A.** 5.66

**Q.** With `Cc1ccc(Sc2c(/C=C3\SC(=S)NC3=O)c(-c3ccccc3)nn2C)cc1` as the compound, how does the pIC50 read?
**A.** 5.08
